A short description of data set [1]: Steady state UV/Vis absorption. Format: physicochemical. To be noted: for ε 355 (extinction coefficient): 355 nm.
Data set [2] can be described thus: Laser flash photolysis. The class given is physicochemical. To be noted: excitation 355 nm, 30 mJ, 0.4 mM in 5× PBS buffer, pH 7. The procedure, abridged: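 Transient absorption after a single 355 nm pulse (third harmonic) from a Nd:YAG laser at 30 mJ pulse energy. Test compound at 0.4 mM in 5× PBS buffer, pH 7, in a 1 cm × 1 cm cuvette. The kinetic trace of the transient species, assigned to the nitronate, was followed over time to obtain its decay.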

Values joined by “and” are separate entries in the source; they are usually repeats but may differ in a detail not shown here. Equal entries are not always repeated.

As for `N[C@@H](CC(=O)O)C(=O)OC(C(=O)O)c1ccccc1[N+](=O)[O-].O=C(O)C(F)(F)F` (mixture of isomers) [1a, α-carboxynitrobenzyl L-aspartate], in data set [1], the “ε 355 (extinction coefficient)” value was determined as 430 M⁻¹ cm⁻¹.

With `N[C@@H](CC(=O)O)C(=O)OC(C(=O)O)c1cc2c(cc1[N+](=O)[O-])OCO2.O=C(O)C(F)(F)F` (stereo partly drawn) [1b, α-carboxynitropiperonyl L-aspartate], in data set [2], the “time constant of nitronate decay observed at 430 nm” value was 0.87 ms and 0.87 ± 0.04 ms. Further, in data set [1], the “λmax (additional absorption band)” value stood at 365 nm and the “ε 355 (extinction coefficient)” value turned out to be 4060 M⁻¹ cm⁻¹. In data set [1] (at 365 nm), the “extinction coefficient at λmax” value was ~ 4000 M^−1 cm^−1.
